{"source": "ChEMBL document CHEMBL4765336", "about": "“Discovery of coumarin derivatives as potent and selective cyclin-dependent kinase 9 (CDK9) inhibitors with high antitumour activity” (Eur J Med Chem, 2020)", "key": {"[1]": {"assay": "Metabolic stability in dog liver microsomes assessed as intrinsic clearance at 1 uM incubated up to 60 mins in presence of NADPH by LC-MS/MS analysis", "assay_type": "ADME, Canis lupus familiaris, Microsome", "settings": "read-out: CLH", "outline": "(§1)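 Liver microsomes (0.5 mg/mL) incubated at 37 °C with compound at 1.0 μM final, 3 mM MgCl2 and 1 mM NADPH in 100 mM PBS pH 7.4. Samples taken at 0, 5, 15, 30, 60 min; remaining parent measured by LC-MS/MS. k = −slope, T1/2 = 0.693/k, CLint = k/microsomal protein concentration. Midazolam served as control.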"}, "[2]": {"assay": "AUC (0 to t) in ICR mouse at 2 mg/kg, iv measured up to 24 hrs by LC-MS/MS analysis", "assay_type": "ADME, organism-based", "parameters": "route intravenous, dose 2 mg/kg, time <=24", "settings": "in vivo"}, "CDK2/Cyclin A2": {"target": "CDK2/Cyclin A2 (Homo sapiens, UniProt P24941)", "assay": "Inhibition of CDK2/Cyclin A (unknown origin) preincubated for 20 mins followed by ATP addition and measured after 120 mins in presence of [33P-gamma] ATP by hotspot kinase assay", "assay_type": "protein-complex assay", "outline": "(§2)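 Radiometric filter-binding assay: kinase and substrate in 20 mM Hepes pH 7.5, 10 mM MgCl2, 1 mM EGTA, 0.02% Brij35, 0.02 mg/mL BSA, 0.1 mM Na3VO4, 2 mM DTT, 1% DMSO. Compound (top 1/10/27 μM, 3-fold serial dilutions) preincubated 20 min at 25 °C. ATP plus [γ-33P]ATP added to 10 μM final, reacted 120 min at 25 °C. IC50 from curve fit, duplicate mean.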"}, "BXPC-3": {"tested_on": "BXPC-3", "assay": "Antiproliferative activity against human BxPC3 cells assessed as inhibition of cell growth incubated for 72 hrs by Celltiter-Glo luminescent assay", "assay_type": "functional, cell-based", "settings": "BXPC-3, 72 h", "outline": "(§3)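 Cells seeded in growth medium and held overnight at 37 °C; medium-only wells served as background. DMSO stocks were diluted in medium to 3× final and added; cells incubated 72 h at 37 °C, 5% CO2. Viability read by CellTiter-Glo luminescence after 60 min at room temperature. IC50 from curve fit, mean of duplicate.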"}, "[3]": {"assay": "Metabolic stability in monkey liver microsomes assessed as intrinsic clearance at 1 uM incubated up to 60 mins in presence of NADPH by LC-MS/MS analysis", "assay_type": "ADME, Macaca mulatta, Microsome", "settings": "rhesus monkey, read-out: CLH", "outline": "as §1"}, "[4]": {"assay": "Half life in ICR mouse at 2 mg/kg, iv measured up to 24 hrs by LC-MS/MS analysis", "assay_type": "ADME, organism-based", "settings": "in vivo", "outline": "(§4)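 Male ICR mice (25.1–28.8 g, n=9), fasted 12 h, given a single i.v. dose of 2.0 mg/kg at 0.4 mg/mL in DMSO/PEG200/saline (1:1:3). Blood sampled at 0, 0.083, 0.25, 0.5, 1, 2, 4, 8, 24 h. Plasma ACN-precipitated and quantified by LC-MS/MS. Parameters derived from composite mean plasma concentration-time data.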"}, "MV4-11 [5]": {"tested_on": "MV4-11", "assay": "Antitumor activity against human MV4-11 cells xenografted in Balb/c nude mouse assessed as tumor growth inhibition at 40 mg/kg, iv administered once daily for 21 days and measured twice a week by vernier caliper method relative to control", "assay_type": "functional", "settings": "MV4-11, iv, 504 h, time 21 day, read-out: TGI"}, "MIA PaCa-2": {"tested_on": "MIA PaCa-2", "assay": "Antiproliferative activity against human MIA PaCa-2 cells assessed as inhibition of cell growth incubated for 72 hrs by Celltiter-Glo luminescent assay", "assay_type": "functional, cell-based", "settings": "MIA PaCa-2, 72 h", "outline": "as §3"}, "CDK8/Cyclin C": {"target": "CDK8/Cyclin C (Homo sapiens, UniProt P49336)", "sequence (P49336 whole entry)": "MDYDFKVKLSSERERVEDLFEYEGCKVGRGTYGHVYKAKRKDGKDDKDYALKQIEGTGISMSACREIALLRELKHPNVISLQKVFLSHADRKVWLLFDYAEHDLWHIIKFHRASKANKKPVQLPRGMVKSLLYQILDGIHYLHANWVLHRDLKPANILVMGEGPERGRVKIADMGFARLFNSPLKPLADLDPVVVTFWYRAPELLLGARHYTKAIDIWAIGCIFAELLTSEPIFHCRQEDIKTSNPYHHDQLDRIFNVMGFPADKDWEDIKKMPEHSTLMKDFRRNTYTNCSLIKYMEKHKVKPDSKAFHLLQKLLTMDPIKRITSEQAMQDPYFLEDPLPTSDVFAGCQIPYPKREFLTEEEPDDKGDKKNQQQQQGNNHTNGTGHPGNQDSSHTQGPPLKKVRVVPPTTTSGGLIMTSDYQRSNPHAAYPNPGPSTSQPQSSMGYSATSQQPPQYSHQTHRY", "sequence (P24863 whole entry, further chain)": "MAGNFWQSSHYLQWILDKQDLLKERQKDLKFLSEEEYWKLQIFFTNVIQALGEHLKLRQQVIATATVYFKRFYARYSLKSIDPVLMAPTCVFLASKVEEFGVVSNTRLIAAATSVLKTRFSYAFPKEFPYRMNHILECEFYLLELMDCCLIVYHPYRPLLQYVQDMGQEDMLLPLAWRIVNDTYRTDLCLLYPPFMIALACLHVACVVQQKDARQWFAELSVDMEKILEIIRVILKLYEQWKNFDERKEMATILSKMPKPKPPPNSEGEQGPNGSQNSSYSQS", "assay": "Inhibition of CDK8/Cyclin C (unknown origin) preincubated for 20 mins followed by ATP addition and measured after 120 mins in presence of [33P-gamma] ATP by hotspot kinase assay", "assay_type": "protein-complex assay", "outline": "as §2"}, "[6]": {"assay": "Metabolic stability in monkey liver microsomes assessed as half life at 1 uM incubated up to 60 mins in presence of NADPH by LC-MS/MS analysis", "assay_type": "ADME, Macaca mulatta, Microsome", "settings": "rhesus monkey", "outline": "as §1"}, "PANC-1": {"tested_on": "PANC-1", "assay": "Antiproliferative activity against human PANC-1 cells assessed as inhibition of cell growth incubated for 72 hrs by Celltiter-Glo luminescent assay", "assay_type": "functional, cell-based", "settings": "PANC-1, 72 h", "outline": "as §3"}, "[7]": {"assay": "Clearance in ICR mouse at 2 mg/kg, iv measured up to 24 hrs by LC-MS/MS analysis", "assay_type": "ADME, organism-based", "settings": "in vivo", "outline": "as §4"}, "MV4-11 [8]": {"tested_on": "MV4-11", "assay": "Antitumor activity against human MV4-11 cells xenografted in iv dosed BALB/c nude mouse assessed as tumor growth inhibition administered once daily for 21 days and measured twice per week by vernier caliper method", "assay_type": "functional, organism-based", "settings": "dose 10-40 mg/kg, time 21.0 day"}, "[9]": {"target": "Voltage-gated inwardly rectifying potassium channel KCNH2 (Homo sapiens, UniProt Q12809)", "sequence (Q12809 whole entry)": "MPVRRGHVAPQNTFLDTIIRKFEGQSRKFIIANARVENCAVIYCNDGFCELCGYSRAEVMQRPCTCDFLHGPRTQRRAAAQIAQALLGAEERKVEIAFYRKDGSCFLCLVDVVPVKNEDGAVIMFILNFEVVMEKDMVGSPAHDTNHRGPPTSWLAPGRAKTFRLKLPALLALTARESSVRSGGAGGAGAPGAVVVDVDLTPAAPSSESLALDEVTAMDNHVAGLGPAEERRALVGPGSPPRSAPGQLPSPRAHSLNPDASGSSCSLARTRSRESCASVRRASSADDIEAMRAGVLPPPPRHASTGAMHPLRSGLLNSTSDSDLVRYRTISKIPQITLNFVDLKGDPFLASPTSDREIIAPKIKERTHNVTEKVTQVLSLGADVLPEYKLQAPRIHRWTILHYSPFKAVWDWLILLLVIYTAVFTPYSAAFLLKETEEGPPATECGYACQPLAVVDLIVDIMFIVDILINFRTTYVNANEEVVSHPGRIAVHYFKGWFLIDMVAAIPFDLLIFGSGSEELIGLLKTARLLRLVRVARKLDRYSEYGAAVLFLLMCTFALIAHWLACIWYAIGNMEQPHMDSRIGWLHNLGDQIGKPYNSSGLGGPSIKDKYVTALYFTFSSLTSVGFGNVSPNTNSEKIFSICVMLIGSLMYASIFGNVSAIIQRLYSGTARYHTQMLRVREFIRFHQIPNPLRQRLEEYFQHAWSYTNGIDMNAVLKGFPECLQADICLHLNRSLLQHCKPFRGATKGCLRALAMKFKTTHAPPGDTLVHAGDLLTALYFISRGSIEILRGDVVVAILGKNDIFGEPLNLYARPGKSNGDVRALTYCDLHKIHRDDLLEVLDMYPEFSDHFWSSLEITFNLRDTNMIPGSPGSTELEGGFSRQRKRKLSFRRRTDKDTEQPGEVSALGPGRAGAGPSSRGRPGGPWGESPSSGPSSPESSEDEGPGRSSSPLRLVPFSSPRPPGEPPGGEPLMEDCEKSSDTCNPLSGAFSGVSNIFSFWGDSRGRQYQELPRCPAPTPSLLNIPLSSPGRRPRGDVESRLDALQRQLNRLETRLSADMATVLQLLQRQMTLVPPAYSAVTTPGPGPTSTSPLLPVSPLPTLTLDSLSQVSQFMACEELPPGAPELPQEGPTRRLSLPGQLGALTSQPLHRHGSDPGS", "assay": "Inhibition of fluorescently labeled tracer binding to human ERG by competitive binding assay", "outline": "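Fluorescent tracer competition assay against a membrane preparation containing hERG.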"}, "MV4-11 [10]": {"tested_on": "MV4-11", "assay": "Antitumor activity against human MV4-11 cells xenografted in Balb/c nude mouse assessed as reduction in tumor volume at 40 mg/kg, iv administered once daily for 21 days (reference value: 1.00 g)", "assay_type": "functional", "settings": "time 21 day"}, "[11]": {"assay": "Metabolic stability in human liver microsomes assessed as half life at 1 uM incubated up to 60 mins in presence of NADPH by LC-MS/MS analysis", "assay_type": "ADME, Microsome", "outline": "as §1"}, "[12]": {"target": "Cyclin-C/Cyclin-dependent kinase 19 (Homo sapiens, UniProt Q9BWU1)", "sequence (Q9BWU1 whole entry)": "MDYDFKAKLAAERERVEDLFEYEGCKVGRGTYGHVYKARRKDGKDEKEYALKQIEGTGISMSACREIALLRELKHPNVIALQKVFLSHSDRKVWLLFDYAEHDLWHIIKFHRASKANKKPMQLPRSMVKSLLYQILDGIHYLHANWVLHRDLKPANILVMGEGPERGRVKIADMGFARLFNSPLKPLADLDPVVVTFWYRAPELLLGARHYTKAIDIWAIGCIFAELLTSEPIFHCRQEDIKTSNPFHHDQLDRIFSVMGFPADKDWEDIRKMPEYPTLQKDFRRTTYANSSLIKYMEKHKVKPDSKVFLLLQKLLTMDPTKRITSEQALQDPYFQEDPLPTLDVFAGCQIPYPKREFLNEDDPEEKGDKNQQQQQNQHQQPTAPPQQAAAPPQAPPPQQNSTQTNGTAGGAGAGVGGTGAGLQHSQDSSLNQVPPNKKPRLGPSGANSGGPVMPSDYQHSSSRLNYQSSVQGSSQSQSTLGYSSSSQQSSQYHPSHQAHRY", "sequence (P24863 whole entry, further chain)": "as the sequence (P24863 whole entry, further chain) above", "assay": "Inhibition of CDK19/Cyclin C (unknown origin) preincubated for 20 mins followed by ATP addition and measured after 120 mins in presence of [33P-gamma] ATP by hotspot kinase assay", "assay_type": "protein-complex assay", "outline": "as §2"}, "[13]": {"assay": "Cmax in ICR mouse at 30 mg/kg, po measured up to 24 hrs by LC-MS/MS analysis", "assay_type": "ADME, organism-based", "parameters": "route oral, dose 30 mg/kg, time <=24", "settings": "in vivo", "outline": "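Male ICR mice (25.1–28.8 g, n=9), fasted overnight (12 h), single oral gavage 30 mg/kg as 3 mg/mL in 0.5% CMC-Na with 0.2% Tween 80. Venous blood drawn into EDTA-K2 at 0, 0.25, 0.5, 1, 2, 4, 8, 24 h. Plasma protein-precipitated with ACN and run on LC-MS/MS (C18, formic acid/ACN). Noncompartmental parameters taken from composite mean concentration-time data.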"}, "A-375": {"tested_on": "A-375", "assay": "Antiproliferative activity against human A-375 cells assessed as inhibition of cell growth incubated for 72 hrs by Celltiter-Glo luminescent assay", "assay_type": "functional, cell-based", "settings": "A-375, 72 h", "outline": "as §3"}, "[14]": {"assay": "Toxicity in BALB/c nude mouse xenografted with human MV4-11 cells assessed as body weight loss at 40 mg/kg, iv administered once daily for 21 days and measured 2 or 3 times per week", "assay_type": "organism-based", "settings": "in vivo, 504 h, time 21 day", "outline": "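Female BALB/c nude mice, six weeks old, with subcutaneous right-flank MV4-11 xenografts (5 million cells in PBS mixed 1:1 with Matrigel). Daily intravenous dosing started at tumour size 150–200 mm³, 6 mice per group, for 21 consecutive days. Vehicle was dimethylacetamide 20%/polyoxyethylated castor oil 40%/anhydrous ethanol 40%. Body weight was recorded two or three times weekly, and mortality was monitored throughout treatment.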"}, "MDA-MB-231": {"tested_on": "MDA-MB-231", "assay": "Antiproliferative activity against human MDA-MB-231 cells assessed as inhibition of cell growth incubated for 72 hrs by Celltiter-Glo luminescent assay", "assay_type": "functional, cell-based", "settings": "MDA-MB-231, 72 h", "outline": "as §3"}, "[15]": {"assay": "Metabolic stability in rat liver microsomes assessed as half life at 1 uM incubated up to 60 mins in presence of NADPH by LC-MS/MS analysis", "assay_type": "ADME, Microsome", "outline": "as §1"}}}
{"smiles": "COc1cc(F)ccc1-c1nc(Nc2ccc3c(N4CCOCC4)c(C(C)=O)c(=O)oc3c2)ncc1F", "values": [{"measurement": "microsomal CLint at 1 µM", "setting": "[1]", "result": 98.7, "unit": "µL/min/mg"}, {"measurement": "AUC(0-t) at 24 h", "setting": "[2]", "result": 560, "unit": "ng·h/mL"}, {"measurement": "IC50", "setting": "CDK2/Cyclin A2", "result": 320, "unit": "nM"}, {"measurement": "IC50", "setting": "BXPC-3", "result": 80, "unit": "nM"}, {"measurement": "microsomal CLint at 1 µM", "setting": "[3]", "result": 57.3, "unit": "µL/min/mg"}, {"measurement": "half-life", "setting": "[4]", "result": 13.8, "unit": "min"}, {"measurement": "inhibition in vivo at 40 mg/kg", "setting": "MV4-11 [5]", "result": 100, "unit": "%"}, {"measurement": "IC50", "setting": "MIA PaCa-2", "result": 460, "unit": "nM"}, {"measurement": "IC50", "setting": "CDK8/Cyclin C", "result": 6500, "unit": "nM"}, {"measurement": "half-life at 1 µM", "setting": "[6]", "result": 24.2, "unit": "min"}, {"measurement": "IC50", "setting": "PANC-1", "result": 300, "unit": "nM"}, {"measurement": "clearance", "setting": "[7]", "result": 59.3, "unit": "mL/min/kg"}, {"measurement": "Activity", "setting": "MV4-11 [8]", "result": "Dose-dependent effect"}, {"measurement": "IC50", "setting": "[9]", "result": 10100, "unit": "nM"}, {"measurement": "Activity", "setting": "MV4-11 [10]", "result": 0.18, "unit": "g"}, {"measurement": "half-life at 1 µM", "setting": "[11]", "result": 35.7, "unit": "min"}, {"measurement": "IC50", "setting": "[12]", "result": 15500, "unit": "nM"}, {"measurement": "Cmax", "setting": "[13]", "result": 665, "unit": "ng/mL"}, {"measurement": "IC50", "setting": "A-375", "result": 90, "unit": "nM"}, {"measurement": "Activity", "setting": "[14]", "result": "Non-Toxic"}, {"measurement": "IC50", "setting": "MDA-MB-231", "result": 230, "unit": "nM"}, {"measurement": "half-life at 1 µM", "setting": "[15]", "result": 2.01, "unit": "min"}]}
